One series concerns Caco-2 cells. The series is described as follows: Caco-2 cell permeation study. The class given is in vitro ADME. The note with it: apical to basolateral, 187.5 μg/mL of BA, pH 6.8, 37 °C; mean±SD, n=3. In general terms: Caco-2 cells form a polarised layer with tight junctions and transporters.
Series [1] can be described thus: Caco-2 cell permeation study. The class given is in vitro ADME. The conditions noted are these: human, Caco-2, pH 6.8.
Series [2] is described as follows: Oral bioavailability of BA–PC–SMEDDS and BA suspensions. The conditions noted are these: both, Sprague-Dawley, rat, in vivo, 75 mg.
The test system of series [3] is intestine segments (duodenum and jejunum, ileum, colon). The series is described as follows: In situ single-pass intestinal perfusion. Type of series: in vivo, Sprague-Dawley rats. The note with it: rat SPIP, 750 μg/mL BA in KR buffer pH 6.0, mean±SD, n=6.
A short description of series [4]: Dispersible uniformity and stability in water. Type of series: physicochemical. The note with it: dispersed in water, 37 °C. The method in brief: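 Free test compound dispersed in water by simple agitation, alongside its phospholipid complex and complex-loaded self-microemulsifying formulation (drug:phospholipid molar ratios 1:1, 1:1.5, 1:2). Samples held at 37 °C in a water bath. Drug in the upper solution quantified by UV spectrophotometry at 316 nm at 0, 4, 8, 12 and 24 h. Bottles inspected visually for bottom precipitate.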

Series [5] is described as follows: Solubility of BA and BA–PC in water or octanol. The class given is physicochemical. The note with it: octanol, 37 °C, organic solvent or mixture, thermodynamic from solid.

Values after ≈ are worked out from the molar mass of the structure shown. Values joined by “and” are separate entries in the source; they are usually repeats but may differ in a detail not shown here. Identical values can stand only once.

As a reminder, the Papp A→B is the apparent permeability from the apical to the basolateral side of a cell layer. For orientation: Papp B→A means how fast a substance crosses the layer from the basolateral side. In general, efflux ratio refers to a quotient of directional permeabilities that is used to spot active efflux. By AUC is commonly meant the area under the concentration-time curve, a measure of exposure. Broadly, the Cmax is the peak of the concentration-time curve. The Tmax is the time from dosing to the highest level. As a reminder, the solubility is the dissolved amount per volume that the medium holds.

As for `O=C(O)[C@H]1O[C@@H](Oc2cc3oc(-c4ccccc4)cc(=O)c3c(O)c2O)[C@H](O)[C@@H](O)[C@@H]1O` [BA, 5,6-dihydroxy-4-oxygen-2-phenyl-4H-1-benzopyran-7-β-D-glucopyranoseacid], the “Papp through Caco-2 monolayer” value in the series with Caco-2 cells is 0.037 ×10^−6, cm/s and 0.037±0.012 ×10^−6, cm/s. Moreover, in series [1], the Papp A→B at 180 min, 187.5 μg/mL worked out at 0.119 ± 0.092 ×10⁻⁶ cm/s; the Papp B→A at 180 min, 187.5 μg/mL is 0.365 ± 0.096 ×10⁻⁶ cm/s; the efflux ratio at 180 min, 187.5 μg/mL is 3.07. Also, in series [2], the AUC amounted to 7610 ± 1580 ng·h/mL, the Cmax amounted to 1840 ± 470 ng/mL and the Tmax worked out at 1.5 h. For the same compound, the “Peff, Colon” value in series [3] (colon) was 0.506±0.088 ×10^−4, cm/s. In addition, the “Peff, Duodenum+jejunum” value in series [3] (duodenum+jejunum) was 0.139±0.035 ^⁎ ×10^−4, cm/s. Further, the “Peff, Ileum” value in series [3] (ileum) was 0.252±0.081 ^⁎ ×10^−4, cm/s. Moreover, in series [4], the “Precipitate at the bottom of the bottles (visual)” value is given as “precipitates”. Moreover, in series [4] (initially), the “Concentration of BA in the upper solution, initially” value is listed as “nearly zero”. In addition, in series [5], the solubility at 48 h worked out at 136 ± 12 µg/mL (≈ 305 µM).

(Values after publication PMC4629064 (Acta Pharmaceutica Sinica. B, 2014).)
